From ChEMBL document CHEMBL4257483, “Design, synthesis and bioactivities of phenithionate analogues or derivatives for anti-schistosomiasis” (Medchemcomm, 2018)
Values after ≈ are worked out from the molar mass of the structure shown. Active and inactive are the calls of the source. The rule behind the calls is not given here.

Assays:
Schistosoma japonicum [1] = test: Antischistosomal activity against Schistosoma japonicum larva derived from infected mouse assessed as reduction in larva viability after 72 hrs; assay type: functional, organism-based
Outline: (§1)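 Worms perfused with cold heparinised HBSS from mice infected percutaneously with S. japonicum cercariae: larvae at 15 days post-infection (260–280 cercariae), adults at 35 days (120–140 cercariae). Five male and female worms per well in 10% calf serum RPMI 1640 with penicillin, streptomycin and amphotericin B. Preincubated 4 h at 37 °C, 5% CO2, then compounds added and viability recorded over 72 h. IC50 taken at 50% survival. DMSO blank.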

Schistosoma japonicum [2] = test: Antischistosomal activity against Schistosoma japonicum imago derived from infected mouse assessed as reduction in imago viability after 72 hrs; assay type: functional, organism-based; outline: as §1
Schistosoma japonicum [3] = test: Antischistosomal activity against Schistosoma japonicum imago derived from infected mouse at 20 ug/ml after 72 hrs; assay type: functional, organism-based; outline: as §1
Schistosoma haematobium = test: Antischistosomal activity against Schistosoma haematobium imago derived from infected mouse at 20 ug/ml after 72 hrs; assay type: functional, organism-based
Schistosoma mansoni = test: Antischistosomal activity against Schistosoma mansoni imago derived from infected mouse at 20 ug/ml after 72 hrs; assay type: functional, organism-based
[4] = Lipid/water partition coefficient, log P of the compound; assay type: physicochemical
[5] = Dissociation constant, pKa of the compound; assay type: physicochemical
Schistosoma japonicum [6] = test: Antischistosomal activity against Schistosoma japonicum infected in mouse at 25 mg/kg/day, po treated for 5 days measured after day 1 post last dose by ELISA; assay type: functional, organism-based
Outline: (§2)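 Male mice (20–22 g) infected via abdominal skin with 120–140 S. japonicum cercariae. From day 35 post-infection, dosed orally once daily for 5 days. Venous blood then clotted and centrifuged 15 min at 3500 rpm. Serum tested by triple dot ELISA and scored by spot colour: brown +++, yellow ++, slight yellow +, colourless –. DMSO blank.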

Schistosoma japonicum [7] = test: Antischistosomal activity against Schistosoma japonicum infected in mouse at 50 mg/kg/day, po treated for 5 days measured after day 1 post last dose by ELISA; assay type: functional, organism-based; outline: as §2
Schistosoma japonicum [8] = test: Antischistosomal activity against Schistosoma japonicum infected in mouse at 25 mg/kg/day, po treated for 5 days measured after day 2 post last dose by ELISA; assay type: functional, organism-based; outline: as §2
Schistosoma japonicum [9] = test: Antischistosomal activity against Schistosoma japonicum infected in mouse at 50 mg/kg/day, po treated for 5 days measured after day 2 post last dose by ELISA; assay type: functional, organism-based; outline: as §2
Schistosoma japonicum [10] = test: Antischistosomal activity against Schistosoma japonicum infected in mouse at 25 mg/kg/day, po treated for 5 days measured after day 3 post last dose by ELISA; assay type: functional, organism-based; outline: as §2
Schistosoma japonicum [11] = test: Antischistosomal activity against Schistosoma japonicum infected in mouse at 50 mg/kg/day, po treated for 5 days measured after day 3 post last dose by ELISA; assay type: functional, organism-based; outline: as §2
Schistosoma japonicum [12] = test: Antischistosomal activity against Schistosoma japonicum infected in mouse at 25 mg/kg/day, po treated for 5 days measured after day 4 post last dose by ELISA; assay type: functional, organism-based; outline: as §2
Schistosoma japonicum [13] = test: Antischistosomal activity against Schistosoma japonicum infected in mouse at 50 mg/kg/day, po treated for 5 days measured after day 4 post last dose by ELISA; assay type: functional, organism-based; outline: as §2
Schistosoma japonicum [14] = test: Antischistosomal activity against Schistosoma japonicum infected in mouse at 25 mg/kg/day, po treated for 5 days measured after day 5 post last dose by ELISA; assay type: functional, organism-based; outline: as §2
Schistosoma japonicum [15] = test: Antischistosomal activity against Schistosoma japonicum infected in mouse at 50 mg/kg/day, po treated for 5 days measured after day 5 post last dose by ELISA; assay type: functional, organism-based; outline: as §2
Schistosoma japonicum [16] = test: Antischistosomal activity against Schistosoma japonicum infected in mouse at 25 mg/kg/day, po treated for 5 days measured after day 6 post last dose by ELISA; assay type: functional, organism-based; outline: as §2
Schistosoma japonicum [17] = test: Antischistosomal activity against Schistosoma japonicum infected in mouse at 50 mg/kg/day, po treated for 5 days measured after day 6 post last dose by ELISA; assay type: functional, organism-based; outline: as §2
Schistosoma japonicum [18] = test: Antischistosomal activity against Schistosoma japonicum infected in mouse at 25 mg/kg/day, po treated for 5 days measured after day 7 post last dose by ELISA; assay type: functional, organism-based; outline: as §2
Schistosoma japonicum [19] = test: Antischistosomal activity against Schistosoma japonicum infected in mouse at 50 mg/kg/day, po treated for 5 days measured after day 7 post last dose by ELISA; assay type: functional, organism-based; outline: as §2
Schistosoma japonicum [20] = test: Antischistosomal activity against Schistosoma japonicum infected in mouse at 25 mg/kg/day, po treated for 5 days measured after day 8 post last dose by ELISA; assay type: functional, organism-based; outline: as §2
Schistosoma japonicum [21] = test: Antischistosomal activity against Schistosoma japonicum infected in mouse at 50 mg/kg/day, po treated for 5 days measured after day 8 post last dose by ELISA; assay type: functional, organism-based; outline: as §2
Schistosoma japonicum [22] = test: Antischistosomal activity against Schistosoma japonicum infected in mouse at 25 mg/kg/day, po treated for 5 days measured after day 9 post last dose by ELISA; assay type: functional, organism-based; outline: as §2
Schistosoma japonicum [23] = test: Antischistosomal activity against Schistosoma japonicum infected in mouse at 50 mg/kg/day, po treated for 5 days measured after day 9 post last dose by ELISA; assay type: functional, organism-based; outline: as §2
[24] = Acute toxicity in po dosed mouse infected with Schistosoma japonicum treated for 5 days; assay type: organism-based; settings: in vivo

For Oc1ccc(OC(=S)Nc2ccc(Oc3ccc(C(F)(F)F)cc3)cc2)cc1, the IC50 (Schistosoma japonicum [1]) was 5.21 µg/mL (≈ 12.9 µM), the IC50 (Schistosoma japonicum [2]) was 6.35 µg/mL (≈ 15.7 µM) and the Activity (Schistosoma japonicum [3]) was “Active”. For the same compound, the Activity (Schistosoma haematobium) was “inactive”, the Activity (Schistosoma mansoni) was “inactive” and the logP [4] was 6.11. For the same compound, the pKa [5] was 9.23, the Activity (Schistosoma japonicum [6]) was “Active” and the Activity (Schistosoma japonicum [7]) was “Active”. The Activity (Schistosoma japonicum [8]) was “Active”, the Activity (Schistosoma japonicum [9]) was “Active” and the Activity (Schistosoma japonicum [10]) was “Active”. For the same compound, the Activity (Schistosoma japonicum [11]) was “Active”, the Activity (Schistosoma japonicum [12]) was “Active” and the Activity (Schistosoma japonicum [13]) was “inactive”. The Activity (Schistosoma japonicum [14]) was “Active”, the Activity (Schistosoma japonicum [15]) was “inactive” and the Activity (Schistosoma japonicum [16]) was “inactive”. For the same compound, the Activity (Schistosoma japonicum [17]) was “inactive”, the Activity (Schistosoma japonicum [18]) was “inactive” and the Activity (Schistosoma japonicum [19]) was “inactive”. For the same compound, the Activity (Schistosoma japonicum [20]) was “inactive”, the Activity (Schistosoma japonicum [21]) was “inactive” and the Activity (Schistosoma japonicum [22]) was “inactive”. The Activity (Schistosoma japonicum [23]) was “inactive” and the LD50 at 120 h [24] was over 500 mg/kg.
